From ChEMBL document CHEMBL1129298, “Nonpeptide angiotensin II receptor antagonists: synthesis, biological activities, and structure-activity relationships of imidazole-5-carboxylic acids bearing alkyl, alkenyl, and hydroxyalkyl substituents at the 4-position and their related compounds” (J Med Chem, 1996)
“And” between values parts separate entries of the source, which are not always exact repeats. Equal values may be shown once.

Columns and labels:
[1] = molecular target: T1, Type-1 angiotensin II receptor (Bos taurus, UniProt P25104); assay: In vitro for inhibition of [125I]-angiotensin II (0.1 nM) binding to angiotensin II receptor type 1 in membrane fractions of bovine adrenal cortex; type: tissue-based
T1 sequence (P25104 whole entry): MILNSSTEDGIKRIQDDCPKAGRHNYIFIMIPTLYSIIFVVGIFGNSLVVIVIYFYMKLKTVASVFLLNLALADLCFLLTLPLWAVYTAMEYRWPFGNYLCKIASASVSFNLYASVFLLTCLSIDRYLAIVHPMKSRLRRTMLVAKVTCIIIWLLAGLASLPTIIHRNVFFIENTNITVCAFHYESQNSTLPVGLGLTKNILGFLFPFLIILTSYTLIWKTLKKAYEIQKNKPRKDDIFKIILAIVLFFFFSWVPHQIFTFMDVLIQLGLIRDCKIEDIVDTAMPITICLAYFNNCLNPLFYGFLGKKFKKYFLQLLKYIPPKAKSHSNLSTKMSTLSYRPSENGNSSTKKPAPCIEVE

[2] = molecular target: Angiotensin II receptor (Rattus norvegicus) (UniProt P29089+P25095+P35351); assay: In vivo inhibitory activity against angiotensin II induced pressor response in anesthetized normotensive rats; type: functional, organism-based
Outline: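 Male Wistar-Imamichi rats (300–400 g) under inactin (100 mg/kg ip), with femoral arterial and venous cannulae. AII 50 ng/kg iv every 10 min until responses were constant. Compound in DMSO was then given iv and AII re-injected 2 min later.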

[3] = tested on: Rattus norvegicus; assay: Inhibitory activity against AII-Induced Pressor response at 0.3 mg/Kg at 1 hr; type: functional
Outline: (§1)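 Male Wistar-Imamichi rats (300–400 g) cannulated under pentobarbital (50 mg/kg ip), fasted 24 h, tested conscious the next day. AII 50 ng/kg iv was repeated until constant, then compound in 50% aqueous DMF given orally. AII was repeated over 8 h, and mean blood pressure response inhibition (%) was recorded at 1, 3, 6 h. n = 3–5.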

[4] = tested on: Rattus norvegicus; assay: Inhibitory activity against AII-Induced Pressor response at 0.3 mg/Kg at 3 hour; type: functional; outline: as §1
[5] = tested on: Rattus norvegicus; assay: Inhibitory activity against AII-Induced Pressor response at 0.3 mg/Kg at 6 hour; type: functional; outline: as §1
[6] = tested on: Rattus norvegicus; assay: Inhibitory activity against AII-Induced Pressor response at 1 mg/Kg at 1 hr; type: functional; outline: as §1
[7] = tested on: Rattus norvegicus; assay: Inhibitory activity against AII-Induced Pressor response at 1 mg/Kg at 3 hour; type: functional; outline: as §1
[8] = tested on: Rattus norvegicus; assay: Inhibitory activity against AII-Induced Pressor response at 1 mg/Kg at 6 hour; type: functional; outline: as §1
[9] = tested on: Rattus norvegicus; assay: Inhibitory activity against AII-Induced Pressor response at 1 mg/kg at 1 hr; type: functional; outline: as §1
[10] = tested on: Rattus norvegicus; assay: Inhibitory activity against AII-Induced Pressor response at 1 mg/kg at 3 hour; type: functional; settings: 1 mg/kg; outline: as §1
[11] = tested on: Rattus norvegicus; assay: Inhibitory activity against AII-Induced Pressor response at 1 mg/kg at 6 hour; type: functional; outline: as §1
[12] = tested on: Rattus norvegicus; assay: Inhibitory activity against AII-Induced Pressor response at 3 mg/Kg at 1 hr; type: functional; outline: as §1
[13] = tested on: Rattus norvegicus; assay: Inhibitory activity against AII-Induced Pressor response at 0.3 mg/Kg at 3 hr; type: functional; outline: as §1
[14] = tested on: Rattus norvegicus; assay: Inhibitory activity against AII-Induced Pressor response at 0.03 mg/Kg at 1 hr; type: functional; outline: as §1
[15] = tested on: Rattus norvegicus; assay: Inhibitory activity against AII-Induced Pressor response at 0.03 mg/Kg at 3 hour; type: functional; outline: as §1
[16] = tested on: Rattus norvegicus; assay: Inhibitory activity against AII-Induced Pressor response at 0.03 mg/Kg at 6 hour; type: functional; outline: as §1
[17] = tested on: Rattus norvegicus; assay: Inhibitory activity against AII-Induced Pressor response at 0.1 mg/Kg at 3 hour; type: functional; outline: as §1
[18] = tested on: Rattus norvegicus; assay: Inhibitory activity against AII-Induced Pressor response at 0.1 mg/Kg at 6 hour; type: functional; outline: as §1
[19] = tested on: Rattus norvegicus; assay: Inhibitory activity against AII-Induced Pressor response at 0.1 mg/Kg at 1 hr; type: functional; outline: as §1

Row | Compound | IC50 [1] | ID50 [2] | inhibition in vivo at 0.3 mg/kg [3] | inhibition in vivo at 0.3 mg/kg [4] | inhibition in vivo at 0.3 mg/kg [5] | inhibition in vivo at 1 mg/kg [6] | inhibition in vivo at 1 mg/kg [7] | inhibition in vivo at 1 mg/kg [8] | inhibition in vivo at 1 mg/kg [9] | Inhibition [10] | inhibition in vivo at 1 mg/kg ([11]; Rattus norvegicus, 6 h, dose 1 mg/kg) | Inhibition ([11]; dose 3 mg/kg, in the assay text read “3 mg/kg” for “1 mg/kg”) | inhibition in vivo at 3 mg/kg [12] | inhibition in vivo at 0.3 mg/kg [13] | inhibition in vivo at 0.03 mg/kg [14] | inhibition in vivo at 0.03 mg/kg [15] | inhibition in vivo at 0.03 mg/kg [16] | inhibition in vivo at 0.1 mg/kg [17] | inhibition in vivo at 0.1 mg/kg [18] | inhibition in vivo at 0.1 mg/kg [19]
1 | CCCc1nc(C(C)(C)O)c(C(=O)O)n1Cc1ccc(-c2ccccc2-c2nnn[nH]2)cc1 [OLMESARTAN] | 8.1 nM | 7.9 µg/kg | 83% | 77% | 78% | 98% | 98% | 93% |  |  |  |  |  |  |  |  |  |  |  | 
2 | CCCc1nc(C(C)(C)O)c(C(=O)OCOC(=O)C(C)(C)C)n1Cc1ccc(-c2ccccc2C(=O)O)cc1 |  |  | 43% |  |  |  |  |  | 52% | 61% and 85% | 75% | 87% | 85% | 32% |  |  |  |  |  | 
3 | CCCc1nc(C(C)(C)O)c(C(=O)OCOC(=O)C(C)(C)C)n1Cc1ccc(-c2ccccc2-c2nn[nH]n2)cc1 |  |  | 76% | 85% | 90% |  |  |  |  |  |  |  |  |  | 29% | 41% | 43% | 84% | 70% | 75%
